According to article PMC12828150 (Acta Pharmaceutica Sinica. B, 2025):

Key:
HepG2 = assay: Antiproliferative activity, HepG2 cells; format: cell-based; settings: read-out: HepG2 IC50
Method in brief: (§1)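 Cells seeded at 1000 per well in RPMI-1640 with 10% FBS and left 24 h before adding diluted test compound. After 96 h exposure, viability was read by CellTiter-Glo luminescence. Readings were normalised as % of untreated cells and IC50 derived. n = 3, values averaged.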

HeLa = assay: Antiproliferative activity, HeLa cells; format: cell-based; settings: read-out: HeLa IC50
Method in brief: as §1

Question: Which results are given for `CN1CCC(NC2CCc3[nH]c4c(C(N)=O)ccc(-c5ccccc5Cl)c4c3C2)CC1` (centres unmarked) [WJ0909]?
Answer: IC50 (HepG2): 24 nM; IC50 (HeLa): 17 nM
